Measurements: ChEMBL document CHEMBL4321819, “Simple Structural Modifications Converting a Bona fide MDM2 PROTAC Degrader into a Molecular Glue Molecule: A Cautionary Tale in the Design of PROTAC Degraders” (J Med Chem, 2019)
The source made the active and inactive calls. No cut-off for these calls is given here.

Columns and labels:
[1] = target: T1, Eukaryotic peptide chain release factor GTP-binding subunit ERF3A (Homo sapiens, UniProt P15170); test: Induction of GSPT1 degradation in human RS4:11 cells measured after 24 hrs by Western blot analysis; assay type: cell-based
[2] = target: T1, Eukaryotic peptide chain release factor GTP-binding subunit ERF3A; test: Induction of GSPT1 degradation in human RS4:11 cells at 0.1 uM pretreated with Nedd8 inhibitor MLN4924 followed by compound treatment after 2 hrs by Western blot analysis
[3] = target: T2, Protein cereblon/Eukaryotic peptide chain release factor GTP-binding subunit ERF3A/DNA damage-binding protein 1/Cullin-4A (Homo sapiens) (UniProt Q96SW2+Q16531+Q13619+P15170); test: Protac activity at GSPT1/CUL4/DDB1/CRBN in human RS4:11 cells expressing wild type p53 assessed as decrease in GSPT1 protein level after 2 hrs by Western blot analysis; assay type: cell-based
Method in brief: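 RS4;11 (wild-type p53) or RS4;11/IRMI-2 (MDM2 inhibitor-resistant derivative, mutant p53) cells kept in RPMI 1640 with 10% FBS at 37 °C, 5% CO₂. 2×10^6 cells/well treated at the indicated concentrations and times, then lysed in ice-cold lysis buffer with protease inhibitor. GSPT1 detected by Western blot with a specific antibody.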

[4] = target: T3, E3 ubiquitin-protein ligase Mdm2 (Homo sapiens, UniProt Q00987); test: Induction of MDM2 degradation in human RS4:11 cells assessed as downregulation of MDM2 at 1 to 30 nM after 2 hrs by Western blot analysis; assay type: cell-based
Method in brief: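 Western blots of MDM2 and p53 protein were run on RS4;11 cells (wild-type p53) in RPMI 1640 with 10% FBS. 2×10^6 cells/well were treated at the indicated concentrations for 1 h or 2 h. Lysis was in ice-cold buffer with protease inhibitor, followed by probing with specific antibodies.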

HL-60 = test: Antiproliferative activity against human HL60 cells with lack of p53 assessed as cell growth inhibition after 4 days by WST-8 assay; assay type: functional, cell-based; details: HL-60, 96 h
Method in brief: (§1)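 Leukemia cells seeded at 10000–20000 cells/well, breast cancer lines at 5000–10000 cells/well. Serially diluted compound added, then 4 days at 37 °C, 5% CO2. Growth read with WST-8 reagent after at least 1 h, absorbance at 450 nm. RS4;11, MOLM-13 and breast lines were grown in RPMI 1640; MV-4-11 and HL-60 in IMDM; all with 10% FBS. Mean ± SE, at least three independent experiments.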

MV4-11 = test: Antiproliferative activity against human MV4-11 cells expressing wild type p53 assessed as cell growth inhibition after 4 days by WST-8 assay; assay type: functional, cell-based; details: MV4-11, 96 h; method in brief: as §1
MDA-MB-468 [5] = test: Antiproliferative activity against human MDA-MB-468 cells transfected with CRBN siRNA LQ-021086-10-0002 assessed as cell growth inhibition after 4 days by WST-8 assay; assay type: functional, cell-based; details: MDA-MB-468, 96 h
Method in brief: (§2)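 MDA-MB-231 or MDA-MB-468 cells transfected for 2 days using Lipofectamine RNAiMAX with MDM2 siRNA, one of two CRBN siRNAs, or non-targeting control siRNA. Compound then added and growth read by WST-8 at 450 nm.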

[6] = target: Protein cereblon/Eukaryotic peptide chain release factor GTP-binding subunit ERF3A (Homo sapiens) (UniProt Q96SW2+P15170); test: Inhibition of cereblon binding with GSPT1 human MDA-MB-468 cells assessed as decrease in GSPT1 degradation at 0.1 uM after 2 hrs in presence of 30 uM lenalidomide by Western blot analysis; assay type: cell-based
Method in brief: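 MDA-MB-231 or MDA-MB-468 cells were treated 2 h with or without 30 μM lenalidomide to block cereblon binding. GSPT1 protein level was then assessed by Western blotting.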

[7] = target: Cellular tumor antigen p53 (Homo sapiens) (UniProt P04637); test: Activation of p53 in human RS4:11 cells assessed as increase in PUMA mRNA expression at 3 nM after 1 to 2 hrs by qRT-PCR analysis; assay type: cell-based
Method in brief: (§3)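 RS4;11 cells (RPMI 1640, 10% FBS, 37 °C, 5% CO2) treated with 3 nM or 10 nM compound; total RNA extracted and mRNA of p53 targets MDM2, CDKN1A, PUMA and BAX quantified by qRT-PCR. Mean ± standard error from at least three independent experiments.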

MDA-MB-231 [8] = test: Antiproliferative activity against human MDA-MB-231 cells harboring mutant p53 assessed as cell growth inhibition after 4 days by WST-8 assay; assay type: functional, cell-based; details: MDA-MB-231, 96 h; method in brief: as §1
MDA-MB-231 [9] = test: Antiproliferative activity against human MDA-MB-231 cells assessed as cell growth inhibition after 4 days in presence of control siRNA for 3 days followed by compound treatment by WST-8 assay; assay type: functional, cell-based
MDA-MB-468 [10] = test: Antiproliferative activity against human MDA-MB-468 cells transfected with MDM2 siRNA assessed as cell growth inhibition after 4 days by WST-8 assay; assay type: functional, cell-based; details: MDA-MB-468, 96 h; method in brief: as §2
[11] = target: T2, Protein cereblon/Eukaryotic peptide chain release factor GTP-binding subunit ERF3A/DNA damage-binding protein 1/Cullin-4A (Homo sapiens); test: Protac activity at GSPT1/CUL4/DDB1/CRBN in human RS4:11 cells expressing wild type p53 assessed as decrease in GSPT1 protein level by measuring fold change of protein level before and after treatment at 0.1 uM measured after 3 hrs relative to control
[12] = Antiproliferative activity against human RS4:11/IRMI-2 cells harboring p53 hotspot mutation Y236H/R249G assessed as cell growth inhibition after 4 days by WST-8 assay; assay type: functional, cell-based; details: RS4-11, 96 h; method in brief: as §1
[13] = target: T1, Eukaryotic peptide chain release factor GTP-binding subunit ERF3A; test: Induction of GSPT1 degradation in human RS4:11 cells at 0.1 uM pretreated with proteasome inhibitor PR-171 followed by compound treatment after 2 hrs by Western blot analysis
[14] = Antiproliferative activity against human RS4:11/IRMI-2 cells harboring p53 hotspot mutation Y236H/R249G assessed as cell growth inhibition without interaction with cereblon after 4 days by WST-8 assay; assay type: functional, cell-based; details: RS4-11, 96 h; method in brief: as §1
[15] = target: T3, E3 ubiquitin-protein ligase Mdm2; test: Induction of MDM2 degradation in human RS4:11/IRMI-2 cells harboring p53 hotspot mutation Y236H/R249G assessed as downregulation of MDM2 at 1 to 30 nM after 2 hrs by Western blot analysis; assay type: cell-based
Method in brief: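 RS4;11/IRMI-2 cells are an MDM2 inhibitor-resistant line derived from RS4;11, with p53 mutations confirmed by sequencing. 2×10^6 cells/well were treated 2 h at the indicated concentrations. MDM2 protein was probed by Western blot after lysis in ice-cold buffer with protease inhibitor.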

RS4-11 = test: Antiproliferative activity against human RS4:11 cells expressing wild type p53 assessed as cell growth inhibition after 4 days by WST-8 assay; assay type: functional, cell-based; details: RS4-11, 96 h; method in brief: as §1
[16] = target: Cellular tumor antigen p53 (Homo sapiens) (UniProt P04637); test: Activation of p53 in human RS4:11 cells assessed as increase in CDKN1A mRNA expression at 3 nM after 1 to 2 hrs by qRT-PCR analysis; assay type: cell-based; method in brief: as §3

T1 sequence (P15170 whole entry): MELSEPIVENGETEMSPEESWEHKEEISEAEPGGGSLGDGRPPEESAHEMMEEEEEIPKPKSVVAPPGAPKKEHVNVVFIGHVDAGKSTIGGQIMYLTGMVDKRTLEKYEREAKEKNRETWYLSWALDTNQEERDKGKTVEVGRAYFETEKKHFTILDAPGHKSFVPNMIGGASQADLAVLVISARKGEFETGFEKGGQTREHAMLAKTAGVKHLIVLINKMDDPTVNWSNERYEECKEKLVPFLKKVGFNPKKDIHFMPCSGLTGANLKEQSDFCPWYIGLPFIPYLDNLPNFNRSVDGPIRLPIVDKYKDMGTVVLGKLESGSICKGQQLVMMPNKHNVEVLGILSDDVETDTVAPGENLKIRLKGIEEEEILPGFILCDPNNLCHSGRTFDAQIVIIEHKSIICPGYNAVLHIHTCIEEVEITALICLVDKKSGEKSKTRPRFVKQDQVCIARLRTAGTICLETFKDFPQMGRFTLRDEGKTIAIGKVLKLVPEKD
Sequence of Cellular tumor antigen p53 (Homo sapiens) (P04637 whole entry, looked up): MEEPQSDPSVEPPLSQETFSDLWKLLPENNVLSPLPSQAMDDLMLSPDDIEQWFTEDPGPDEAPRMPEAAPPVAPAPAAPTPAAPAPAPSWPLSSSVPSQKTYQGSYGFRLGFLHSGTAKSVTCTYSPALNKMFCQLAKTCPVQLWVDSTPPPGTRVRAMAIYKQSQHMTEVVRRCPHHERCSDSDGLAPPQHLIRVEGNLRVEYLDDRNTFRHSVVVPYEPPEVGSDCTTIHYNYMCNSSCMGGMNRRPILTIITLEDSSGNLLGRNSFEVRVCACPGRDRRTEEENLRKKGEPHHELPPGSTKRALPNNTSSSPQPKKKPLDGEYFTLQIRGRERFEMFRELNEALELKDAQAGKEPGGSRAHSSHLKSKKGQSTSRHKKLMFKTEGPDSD
T3 sequence (Q00987 whole entry, looked up): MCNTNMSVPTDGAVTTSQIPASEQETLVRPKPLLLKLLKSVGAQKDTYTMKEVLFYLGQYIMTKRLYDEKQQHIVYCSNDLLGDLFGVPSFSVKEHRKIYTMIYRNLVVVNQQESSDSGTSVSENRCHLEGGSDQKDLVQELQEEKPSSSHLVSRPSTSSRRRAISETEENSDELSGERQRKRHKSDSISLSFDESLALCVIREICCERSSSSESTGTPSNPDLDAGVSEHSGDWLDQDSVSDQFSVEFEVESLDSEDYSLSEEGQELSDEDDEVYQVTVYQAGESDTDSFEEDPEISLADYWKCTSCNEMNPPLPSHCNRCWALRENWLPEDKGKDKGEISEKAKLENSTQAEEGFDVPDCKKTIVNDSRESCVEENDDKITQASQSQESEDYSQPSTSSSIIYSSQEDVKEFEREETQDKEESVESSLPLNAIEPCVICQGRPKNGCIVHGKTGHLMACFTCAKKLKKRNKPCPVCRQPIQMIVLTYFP
T2 sequence (P15170 whole entry, looked up): as the sequence (P15170 whole entry) above
T2 sequence (Q13619 whole entry, looked up): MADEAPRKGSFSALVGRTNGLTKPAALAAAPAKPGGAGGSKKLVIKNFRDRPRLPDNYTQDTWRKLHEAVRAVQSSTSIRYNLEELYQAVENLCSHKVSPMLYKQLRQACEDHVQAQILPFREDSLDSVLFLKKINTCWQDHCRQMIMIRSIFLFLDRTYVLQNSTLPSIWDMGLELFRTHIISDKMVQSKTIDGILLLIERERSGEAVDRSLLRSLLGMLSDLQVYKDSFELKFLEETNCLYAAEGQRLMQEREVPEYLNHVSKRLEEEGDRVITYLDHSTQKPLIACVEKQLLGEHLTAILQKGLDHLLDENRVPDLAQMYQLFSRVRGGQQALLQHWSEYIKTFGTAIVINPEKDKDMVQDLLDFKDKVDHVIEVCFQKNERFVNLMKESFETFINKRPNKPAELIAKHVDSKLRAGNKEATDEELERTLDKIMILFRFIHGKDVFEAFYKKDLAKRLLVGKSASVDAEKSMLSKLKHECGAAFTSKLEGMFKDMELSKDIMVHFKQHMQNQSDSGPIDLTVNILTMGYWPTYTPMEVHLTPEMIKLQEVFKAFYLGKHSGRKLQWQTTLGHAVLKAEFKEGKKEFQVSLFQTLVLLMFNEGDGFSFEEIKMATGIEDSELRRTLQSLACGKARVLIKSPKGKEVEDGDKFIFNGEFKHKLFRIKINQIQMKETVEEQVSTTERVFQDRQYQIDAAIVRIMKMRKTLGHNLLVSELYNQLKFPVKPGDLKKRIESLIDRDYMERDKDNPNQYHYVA
T2 sequence (Q16531 whole entry, looked up): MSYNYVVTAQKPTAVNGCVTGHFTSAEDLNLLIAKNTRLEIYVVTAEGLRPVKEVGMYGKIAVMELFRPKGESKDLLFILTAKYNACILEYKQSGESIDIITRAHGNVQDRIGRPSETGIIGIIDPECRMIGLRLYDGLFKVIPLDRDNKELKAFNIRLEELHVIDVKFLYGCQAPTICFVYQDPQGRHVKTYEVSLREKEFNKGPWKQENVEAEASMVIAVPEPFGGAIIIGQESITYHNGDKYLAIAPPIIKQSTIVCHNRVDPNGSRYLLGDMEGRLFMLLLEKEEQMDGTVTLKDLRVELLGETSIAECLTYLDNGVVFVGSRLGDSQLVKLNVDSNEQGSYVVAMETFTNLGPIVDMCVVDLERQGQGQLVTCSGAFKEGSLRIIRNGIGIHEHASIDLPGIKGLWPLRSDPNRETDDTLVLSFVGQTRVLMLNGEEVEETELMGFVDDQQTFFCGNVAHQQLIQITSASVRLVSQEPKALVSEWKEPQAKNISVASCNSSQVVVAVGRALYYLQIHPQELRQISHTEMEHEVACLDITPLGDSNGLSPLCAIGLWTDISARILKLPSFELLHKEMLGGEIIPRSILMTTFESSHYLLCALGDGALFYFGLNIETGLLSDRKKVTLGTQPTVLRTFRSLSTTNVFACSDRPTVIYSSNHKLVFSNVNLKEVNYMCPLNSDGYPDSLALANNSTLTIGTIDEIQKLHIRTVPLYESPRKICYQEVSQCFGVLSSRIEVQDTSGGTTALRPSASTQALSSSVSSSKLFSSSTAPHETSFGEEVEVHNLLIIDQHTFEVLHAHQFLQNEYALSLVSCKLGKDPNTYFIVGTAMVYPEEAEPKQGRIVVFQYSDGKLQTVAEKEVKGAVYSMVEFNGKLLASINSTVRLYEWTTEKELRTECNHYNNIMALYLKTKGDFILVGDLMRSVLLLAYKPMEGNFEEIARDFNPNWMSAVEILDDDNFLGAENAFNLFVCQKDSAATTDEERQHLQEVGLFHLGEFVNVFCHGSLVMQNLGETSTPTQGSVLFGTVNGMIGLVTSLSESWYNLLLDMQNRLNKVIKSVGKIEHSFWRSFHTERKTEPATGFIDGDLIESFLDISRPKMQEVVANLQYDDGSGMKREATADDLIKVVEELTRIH
T2 sequence (Q96SW2 whole entry, looked up): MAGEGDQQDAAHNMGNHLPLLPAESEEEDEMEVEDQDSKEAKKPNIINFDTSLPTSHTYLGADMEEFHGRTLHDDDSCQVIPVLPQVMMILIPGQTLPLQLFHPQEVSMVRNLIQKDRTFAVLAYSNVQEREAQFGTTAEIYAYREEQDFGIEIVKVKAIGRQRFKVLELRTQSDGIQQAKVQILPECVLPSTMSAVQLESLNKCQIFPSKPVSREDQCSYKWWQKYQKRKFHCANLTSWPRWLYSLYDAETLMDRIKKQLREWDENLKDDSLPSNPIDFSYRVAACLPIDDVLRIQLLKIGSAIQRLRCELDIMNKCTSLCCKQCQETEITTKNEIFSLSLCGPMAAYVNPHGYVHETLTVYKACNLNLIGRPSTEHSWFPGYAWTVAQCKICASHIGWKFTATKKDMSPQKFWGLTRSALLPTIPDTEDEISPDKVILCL
Sequence of Protein cereblon/Eukaryotic peptide chain release factor GTP-binding subunit ERF3A (Homo sapiens) (P15170 whole entry, looked up): as the sequence (P15170 whole entry) above
Sequence of Protein cereblon/Eukaryotic peptide chain release factor GTP-binding subunit ERF3A (Homo sapiens) (Q96SW2 whole entry, looked up): as the sequence (Q96SW2 whole entry, looked up) above

In the case of `O=C1CCC(N2Cc3c(CCCCCNC(=O)[C@@H]4NC5(CCCCC5)[C@@]5(C(=O)Nc6cc(Cl)ccc65)[C@H]4c4cccc(Cl)c4F)cccc3C2=O)C(=O)N1` (some centres undefined), the DC50 [1] is reported as 1.3 nM, the Activity [2] is reported as “inactive” and the Activity [3] is reported as “Active”. The Activity [4] was “Active”, the IC50 (HL-60) was 8.3 nM and the IC50 (MV4-11) was 7.9 nM. For the same compound, the IC50 (MDA-MB-468 [5]) was > 1000 nM, the inhibition [6] was “Active” and the Activity [7] was “inactive”. The IC50 (MDA-MB-231 [8]) was 39.4 nM, the IC50 (MDA-MB-231 [9]) was 30 nM and the IC50 (MDA-MB-468 [10]) was 19.8 nM. The fold change [11] was 5.3, the IC50 [12] was 3.4 nM and the Activity [13] was “inactive”. The IC50 [14] was 2.6 nM, the Activity [15] was “Active” and the IC50 (RS4-11) was 3.5 nM. For the same compound, the Activity [16] was “inactive”.
